In ChEMBL document CHEMBL1122913, “Novel dopamine receptor agonists and antagonists with preferential action on autoreceptors” (1985):
Activity calls are given as the source filed them. The calls are words filed in the database; no cut-off is given here.

Key:
[1] = organism: Rattus norvegicus; test: Locomotor activity after reserpine pretreatment in rat; format: functional
How it was run: (§1)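 Rats received reserpine 10 mg/kg ip 6 h and DL-α-methyl-p-tyrosine methyl ester 250 mg/kg ip 1 h before, then test drug sc immediately before the session. Photocell counts accumulated over 30 min, mean ± SEM, n = 4-9; t test vs saline controls. Haloperidol 0.3 mg/kg ip 30 min before test drug used for blockade.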

[2] = organism: Rattus norvegicus; test: Locomotor activity after no pretreatment in rat at high-dose region expressed as percent of saline control; Inactive; format: functional, organism-based
[3] = organism: Rattus norvegicus; test: Locomotor activity after no pretreatment in rat at low-dose region expressed as percent of saline control; Inactive; format: functional, organism-based
[4] = system: Rattus norvegicus; test: Effective dose against DOPA accumulation in rat brain limbic region after reserpine pretreatment by subcutaneous administration; format: functional; details: sc
How it was run: (§2)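 Male Sprague-Dawley rats (200-300 g), reserpine 5 mg/kg ip 18 h, test drug sc 60 min, and NSD 1015 100 mg/kg ip 30 min before death; saline controls. Limbic and striatal DOPA measured by HPLC-electrochemical detection. ED50 is the dose giving half-maximal decrease of DOPA formation, estimated from 4-7 dose levels (n = 3); controls = 100%.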

[5] = system: Rattus norvegicus; test: Effective dose against DOPA accumulation in rat brain striatal region after no pretreatment by subcutaneous administration; No significant effect of 16 mg/kg subcutaneous administration; format: functional, organism-based; design: dose 16 mg/kg
[6] = system: Rattus norvegicus; test: Effective dose against DOPA accumulation in rat brain striatal region after reserpine pretreatment by subcutaneous administration; format: functional; details: sc; how it was run: as §2
[7] = system: Rattus norvegicus; test: Effective dose against DOPA accumulation in rat brain limbic region after no pretreatment by subcutaneous administration; No significant effect of 16 mg/kg subcutaneous administration; format: functional, organism-based; design: dose 16 mg/kg
[8] = organism: Rattus norvegicus; test: Locomotor activity after no pretreatment in rat at high-dose region expressed as percent of saline control; format: functional
[9] = organism: Rattus norvegicus; test: Locomotor activity after no pretreatment in rat at low-dose region expressed as percent of saline control; format: functional
[10] = system: Rattus norvegicus; test: Effective dose against DOPA accumulation in rat brain limbic region after no pretreatment by subcutaneous administration; format: functional; details: sc
How it was run: (§3)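 Untreated male Sprague-Dawley rats (200-300 g) received test drug sc 65 min and NSD 1015 100 mg/kg ip 30 min before death; saline controls. Limbic or striatal DOPA measured by HPLC-electrochemical detection. ED50 is the dose giving half-maximal increase or decrease of DOPA formation, from 4-5 dose levels (n = 3-10); controls = 100%.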

[11] = system: Rattus norvegicus; test: Effective dose against DOPA accumulation in rat brain limbic region after reserpine pretreatment by subcutaneous administration; No significant effect of 16 mg/kg subcutaneous administration; format: functional, organism-based; design: dose 16 mg/kg
[12] = system: Rattus norvegicus; test: Effective dose against DOPA accumulation in rat brain striatal region after no pretreatment by subcutaneous administration; format: functional; details: sc; how it was run: as §3
[13] = system: Rattus norvegicus; test: Effective dose against DOPA accumulation in rat brain striatal region after reserpine pretreatment by subcutaneous administration; No significant effect of 16 mg/kg subcutaneous administration; format: functional, organism-based; design: dose 16 mg/kg
[14] = organism: Rattus norvegicus; test: Locomotor activity after reserpine pretreatment in rat(p<0.001); format: functional; how it was run: as §1
[15] = organism: Rattus norvegicus; test: Locomotor activity after reserpine pretreatment in rat; Not Tested; format: functional, organism-based
[16] = system: Rattus norvegicus; test: Effective dose against DOPA accumulation in rat brain limbic region after reserpine pretreatment by subcutaneous administration; No significant effect at 0.5 mg/kg intraperitoneal administration; format: functional, organism-based; design: dose 0.5 mg/kg
[17] = system: Rattus norvegicus; test: Effective dose against DOPA accumulation in rat brain striatal region after reserpine pretreatment by subcutaneous administration; No significant effect at 0.5 mg/kg intraperitoneal administration; format: functional, organism-based; design: dose 0.5 mg/kg

CCCN(CCC)[C@H]1CCc2c(OC)cccc2[C@H]1C.Cl
Accumulated counts/30 min [1]: 8
Control [2]: inactive
Control [3]: inactive
ED50 [4]: 1.7 mg/kg
ED50 [5]: inactive
ED50 [6]: 1.8 mg/kg
ED50 [7]: inactive

CCCN(CCC)[C@@H]1CCc2c(OC)cccc2[C@@H]1C.Cl
Accumulated counts/30 min [1]: 4
Control [8]: 49%
Control [9]: 144%
ED50 [10]: 4 mg/kg
ED50 [11]: inactive
ED50 [12]: 3 mg/kg
ED50 [13]: inactive

CCCN(CCC)[C@@H]1CCc2c(O)cccc2[C@@H]1C.Cl
Accumulated counts/30 [1]: 6
Control [8]: 69%
Control [9]: 128%
ED50 [10]: 3 mg/kg
ED50 [11]: inactive
ED50 [12]: 2.8 mg/kg
ED50 [13]: inactive

CN1CCc2cccc3c2[C@H]1Cc1ccc(O)c(O)c1-3 [APOMORPHINE]
Accumulated counts/30 [14]: 361
Control [8]: 277%
Control [9]: 52%
ED50 [4]: 0.06 mg/kg
ED50 [6]: 0.07 mg/kg

CCCN(CCC)[C@H]1CCc2c(O)cccc2[C@H]1C.Cl
Accumulated counts/30 min [1]: 79
Control [8]: 171%
Control [9]: 65%
ED50 [10]: 0.25 mg/kg
ED50 [4]: 0.09 mg/kg
ED50 [12]: 0.25 mg/kg
ED50 [6]: 0.1 mg/kg

O=C(CCCN1CCC(O)(c2ccc(Cl)cc2)CC1)c1ccc(F)cc1 [HALOPERIDOL]
Accumulated counts/30 min [15]: inactive
Control [8]: 3%
Control [9]: 75%
ED50 [10]: 0.07 mg/kg
ED50 [16]: inactive
ED50 [12]: 0.07 mg/kg
ED50 [17]: inactive
